# HTR2A ag: mouse Htr2a agonists via beta-arrestin recruitment, primary screen, cell-based, luminescence. CHO-K1 mHTR2A beta-arrestin complementation; percent of 30 µM serotonin response. hit rate 0.66% among 360,000. 5-hydroxytryptamine receptor 2A (Mus musculus), P35363. activation, % at 7.6 µM;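 active = activation above a run cutoff, the mean activation of all tested compounds plus 3 SD, cut at about 14% in these data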
# VIM-2 inh: VIM-2 metallo-beta-lactamase inhibitors, primary screen, biochemical, epi-absorbance readout, Pseudomonas aeruginosa enzyme | purified VIM-2, nitrocefin hydrolysis, epi-absorbance fluorescence | inhibition, % at 5.6 µM | hit rate 0.89% among 290,000 | AID 1527, 2009;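 active = inhibition above the mean of all tested compounds plus 3 SD, cutoff set per screening run, cut at about 7.5% in these data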;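 note: red hydrolysis product quenches plate fluorescence so inhibitors raise well fluorescence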
# IMP-1 inh-1: IMP-1 metallo-beta-lactamase inhibitors, primary screen, biochemical, epi-absorbance readout, Pseudomonas aeruginosa enzyme. purified IMP-1, nitrocefin hydrolysis, epi-absorbance fluorescence. hit rate 0.45% among 290,000. inhibition, % at 5.6 µM. AID 1556, 2009;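 active = inhibition above the mean plus 3 SD of all compounds in the same screening run, cut at about 4.5% in these data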
#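 System: purified IMP-1; amount: IMP-1 0.2 nM before substrate addition; compound: single dose, 5.6 µM; times: 25 °C, 15 min preincubation, 25 min reaction; signal: Epi-absorbance via hydrolysed-nitrocefin quenching of white-plate fluorescence, 480/530 nm, EDTA stop; benchmarks: DMSO with and without IMP-1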
# dFosB activator: activators of delta FosB homodimer, primary screen, biochemical, fluorescence polarization, TAMRA-CDK5 oligo, single point. Protein FosB (Mus musculus), P13346. purified delta FosB; percent of positive-control signal above neutral wells. hit rate 0.99% among 340,000. activation, % at 25 µM. AID 493131, 2011;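 active = mean activation above about 17%, with every replicate also reaching it, limit read from the data, passing the limit was not always enough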
# Target sequence (P13346 whole entry, looked up): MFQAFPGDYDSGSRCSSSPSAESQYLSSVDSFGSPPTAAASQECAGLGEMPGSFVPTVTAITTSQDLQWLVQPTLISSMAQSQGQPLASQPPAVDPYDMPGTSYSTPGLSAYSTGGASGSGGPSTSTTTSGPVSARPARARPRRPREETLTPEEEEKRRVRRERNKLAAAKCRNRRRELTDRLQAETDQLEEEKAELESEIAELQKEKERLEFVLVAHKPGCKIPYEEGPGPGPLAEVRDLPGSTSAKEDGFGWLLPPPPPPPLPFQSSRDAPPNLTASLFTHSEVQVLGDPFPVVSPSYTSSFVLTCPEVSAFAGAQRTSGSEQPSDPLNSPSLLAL
# IMP-1 inh-2: IMP-1 metallo-beta-lactamase inhibitors, confirmation, selectivity assay for selective VIM-2 inhibitor project, biochemical, epi-absorbance readout, triplicate | shares compounds with VIM-2 inh | purified IMP-1, nitrocefin hydrolysis, epi-absorbance fluorescence | inhibition, % at 5.6 µM | 1,300 tested, under 10 active; call rule not given here
# VIM-2 FRET inh: VIM-2 inhibitors in FRET format, confirmation, artefact control for selective VIM-2 inhibitor project, biochemical, epi-absorbance artifact exclusion; shares compounds with VIM-2 inh; purified VIM-2, CCF2 FRET substrate hydrolysis; inhibition, % at 5.6 µM; hit rate 23% among 1,300; AID 1857, 2009;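 active = inhibition above the mean of all tested compounds plus 3 SD, cut at about 19% in these data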
# TEM-1 inh: TEM-1 serine beta-lactamase inhibitors, counter-screen for VIM-2 inhibitor project, biochemical, epi-absorbance, HTS. shares compounds with VIM-2 inh. Purified TEM-1, nitrocefin hydrolysis, epi-absorbance fluorescence. inhibition, % at 5.6 µM. hit rate 3% among 1,300. AID 1866, 2009;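 active = inhibition above that campaign's mean inhibition plus 3 SD, cut at about 0.46% in these data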
# Target sequence (P62593 whole entry, looked up): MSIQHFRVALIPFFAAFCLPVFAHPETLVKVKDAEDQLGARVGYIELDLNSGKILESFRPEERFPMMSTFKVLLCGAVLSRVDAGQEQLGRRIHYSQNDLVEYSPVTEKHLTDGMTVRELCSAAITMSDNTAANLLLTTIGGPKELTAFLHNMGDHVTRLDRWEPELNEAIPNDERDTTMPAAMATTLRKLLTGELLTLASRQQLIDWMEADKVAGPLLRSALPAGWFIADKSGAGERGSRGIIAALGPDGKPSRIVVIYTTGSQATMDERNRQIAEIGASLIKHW
# VIM-2 confirm 2: VIM-2 metallo-beta-lactamase inhibitors, confirmation, biochemical, epi-absorbance, hits shared with IMP-1 screen; purified VIM-2, nitrocefin hydrolysis; hit rate 96% among 1,300; AID 2187, 2009; shares compounds with VIM-2 inh; inhibition, % at 5.6 µM;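 active = inhibition of the VIM-2 beta-lactamase enzyme above about 11% from the earlier first-round screen, limit read from the data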
# Hits are given with their value; n = inactive; u = inconclusive; x = no result shown. Shown are actives, neighbours in structure and some others; about 2.5% of the full set was active somewhere.
SMILES,HTR2A ag,VIM-2 inh,IMP-1 inh-1,dFosB activator,IMP-1 inh-2,VIM-2 FRET inh,TEM-1 inh,VIM-2 confirm 2
O=C1c2ccccc2S(=O)(=O)N1Cc1nnc(-c2ccccc2Br)o1,n,n,n,n,x,x,x,x
Cc1nnc2ccc(-c3cccc(NC(=O)c4ccco4)c3)nn12,n,15,n,n,n,n,n,25
CN(C)c1ccc(/C=C2\C(=N)N3N=C(CC(=O)N4CCCCC4)SC3=NC2=O)cc1,n,13,n,n,n,29,n,18
Cc1ccc2nc(SCn3nnc4ccccc4c3=O)[nH]c2c1,n,n,n,n,x,x,x,x
COC(=O)c1c(C)cc(C)n2c1nc1ccccc12,n,15,n,n,n,n,n,28
Cc1cc(OCC(=O)Nc2cccnc2)c2c(C)c(C)c(=O)oc2c1,n,61,n,n,n,n,n,68
CN1CCN(CCCNC(=O)c2cc3c(=O)n(C)c4ccccc4c3s2)CC1,n,21.4,n,n,n,n,n,29.1
Oc1ccc2ccccc2c1-c1sc(Nc2ccccc2)n[n+]1-c1ccc(F)cc1,n,17,n,n,4.9,n,1.3,8.2
Cc1cc(OCC(=O)NCCN2CCOCC2)c2c(C)c(C)c(=O)oc2c1,n,19,n,n,n,n,n,29
COc1ccc(OC)c(C2/C(=C(/O)c3ccccc3)C(=O)C(=O)N2Cc2ccco2)c1 (stereo not drawn),n,66.5,n,n,n,76.7,n,70.3
Cc1cc(C)n2c(nc3ccccc32)c1C(=O)NN,n,n,n,x,x,x,x,x
CC(=O)Nc1ccc(N2C(=O)c3cccc(NC(C)=O)c3C2=O)cc1,n,n,n,n,x,x,x,x
CSc1nc(NCCCN(C)C)c2c3c(sc2n1)CN(C)CC3,x,25,n,x,n,n,n,37
Cc1cc(NCc2ccccc2)n2ncc(-c3ccccc3)c2n1,n,n,n,n,x,x,x,x
O=Cc1ccc2ccc3cccnc3c2n1,n,59,n,n,n,n,n,70
Oc1ccc(Nc2nc(N3CCCC3)c3ccccc3n2)cc1,n,31,n,80,n,n,n,49
Cc1cccc(NC(=O)CSc2nc(N)c(NC(=O)c3ccccc3F)c(=O)[nH]2)c1,n,n,n,u,x,x,x,x
O=C(c1cc2c(=O)oc3ccccc3c2s1)N1CCOCC1,n,n,n,n,x,x,x,x
COc1cc(Br)cc2cc(C(=O)OC3CCN(C)CC3)c(=O)oc12,n,14,n,n,n,n,n,22
COc1ccc(-c2ccc(CNCc3ccccn3)o2)cc1Cl,x,55.5,n,x,n,n,n,67.3
COc1ccccc1Nc1nc(N)nc(CCl)n1,n,n,n,n,x,x,x,x
CC(C)OCC(O)CN1CCN(CCN2C(=O)c3cccc4cccc(c34)C2=O)CC1 (stereo not drawn),n,n,n,u,x,x,x,x
Cc1cc(OC(C)C(=O)NCCCn2ccnc2)c2c(C)c(C)c(=O)oc2c1 (stereo not drawn),n,64,n,n,n,n,n,74
Cc1nccc(-c2ccc(-n3cnc4ccccc43)cc2)n1,n,17,n,n,n,n,n,33
CCOC(=O)c1cnc2c(Cl)cccc2c1NCCN1CCOCC1,n,n,n,n,x,x,x,x
SMILES,HTR2A ag,VIM-2 inh,IMP-1 inh-1,dFosB activator,IMP-1 inh-2,VIM-2 FRET inh,TEM-1 inh,VIM-2 confirm 2
C=CCn1c(=N)c(C(=O)OCC)cc2c(=O)n3cccc(C)c3nc21,x,13,n,x,n,n,n,26
Cc1oc(-c2ccccc2F)nc1CS(=O)CC(=O)NCc1ccc(F)cc1 (stereo not drawn),n,n,n,n,x,x,x,x
CC(C)CN(C(=O)COc1ccccc1C(=O)NCc1ccccc1)C1CCS(=O)(=O)C1 (stereo not drawn),n,x,x,x,x,x,x,x
O=C(Nc1ccccc1N1CCOCC1)c1ccc(Cl)nc1,n,n,n,n,x,x,x,x
c1ccc2c(c1)ncn2-c1ccc(-c2ccnc3ncnn23)cc1,n,30,n,n,n,n,n,65
Cc1cc(C)nc(NC(=O)CN2C(=O)c3ccccc3S2(=O)=O)n1,n,x,x,n,x,x,x,x
CCOC(=O)c1cnc2c(Cl)cccc2c1NCCCN1CCOCC1,n,19.6,n,n,n,n,n,28.1
COC(=O)c1nc2cc(C)ccn2c1F,n,n,n,n,x,x,x,x
COc1cc(Nc2cc(C)nc3ncnn23)cc(OC)c1,n,n,n,n,x,x,x,x
CC(C)(C)c1ccc(OCC(=O)NCCN2CCOCC2)cc1,n,n,n,n,x,x,x,x
Cn1c(N2CCN(S(=O)(=O)c3ccc(F)cc3)CC2)nc2ccccc21,n,n,n,n,x,x,x,x
CCOC(=O)C1=CN(Cc2cccc(-c3ccc(F)cc3)c2)S(=O)(=O)N(C)C1C (stereo not drawn),n,x,x,n,x,x,x,x
O=C(O)CCN1C(=O)C2CCCCC2C1=O (stereo not drawn),n,n,n,n,x,x,x,x
CCCCOc1ccc(C2CCC(C(C)=O)C(C)C2)cc1 (stereo not drawn),n,n,n,n,x,x,x,x
O=C(/C=C/c1cn(-c2ccccc2)nc1-c1ccccc1)Nc1ccc(C(=O)O)cc1,n,n,n,n,x,x,x,x
CC1=NN(c2ccccc2)C(=O)/C1=C\C=C1/N(C)c2ccccc2C1(C)C,n,n,n,n,x,x,x,x
O=C(NCCCN1CCCCCC1)c1cc2c(=O)oc3ccccc3c2s1,n,15.6,n,n,n,n,n,24.6
Cc1ccc(S(=O)(=O)CCC(=O)NCc2ccccc2F)cc1,n,x,x,n,x,x,x,x
CN(C(=O)CSc1nc2ccccc2c(=O)n1C)C1CCS(=O)(=O)C1 (stereo not drawn),n,x,x,n,x,x,x,x
Cc1cc2cc(C)c3nnc(SCC(=O)NCc4ccco4)n3c2cc1C,n,13,n,n,n,n,n,24
Cc1nc(NCCc2cnc[nH]2)c2oc3ccccc3c2n1,n,71,n,n,n,n,1.7,84
COc1ccc(OC)c(NC(=O)C2CCCCC2C(=O)O)c1 (stereo not drawn),n,n,n,n,x,x,x,x
Cc1cc(NCCCN2CCOCC2)n2c(nc3ccccc32)c1C#N,n,40,n,n,n,n,n,57

# Source: PubChem BioAssay (several laboratories)
